In ChEMBL document CHEMBL1157534, “Discovery of novel, potent benzamide inhibitors of 11beta-hydroxysteroid dehydrogenase type 1 (11beta-HSD1) exhibiting oral activity in an enzyme inhibition ex vivo model” (J Med Chem, 2008):

Tests used:
Cynomolgus monkey [1] = assay: AUC in cynomolgus monkey at 0.5, iv; format: ADME, organism-based, Macaca fascicularis, Plasma; details: in vivo
In short: (§1)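 Single iv dose of 0.5 mg/kg in rat, cynomolgus monkey or dog. This dose group was run alongside a 2.0 mg/kg oral arm. Clearance, half-life, Vdss and AUC were taken from the iv arm.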

[2] = Metabolic stability in human liver microsomes assessed as compound remaining at 1 uM after 30 mins; format: ADME, Microsome; details: read-out: Stability
[3] = molecular target: T1, 11-beta-hydroxysteroid dehydrogenase type 2 (Homo sapiens, UniProt P80365); assay: Inhibition of 11beta-HSD2 by scintillation proximity assay
T1 sequence (P80365 whole entry): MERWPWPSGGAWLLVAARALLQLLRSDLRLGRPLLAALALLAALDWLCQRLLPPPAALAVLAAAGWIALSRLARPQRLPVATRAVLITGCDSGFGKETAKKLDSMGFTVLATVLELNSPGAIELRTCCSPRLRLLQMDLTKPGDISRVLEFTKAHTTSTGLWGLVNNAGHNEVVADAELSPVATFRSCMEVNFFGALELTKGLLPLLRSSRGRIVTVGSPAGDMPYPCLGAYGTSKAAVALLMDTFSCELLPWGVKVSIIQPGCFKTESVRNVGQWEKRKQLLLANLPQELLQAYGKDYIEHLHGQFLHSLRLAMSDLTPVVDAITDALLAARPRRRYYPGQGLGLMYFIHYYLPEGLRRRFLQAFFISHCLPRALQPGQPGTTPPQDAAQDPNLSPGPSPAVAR

[4] = molecular target: T2, 11-beta-hydroxysteroid dehydrogenase 1 (Homo sapiens, UniProt P28845); assay: Inhibition of human cloned 11beta-HSD1 by scintillation proximity assay
Cynomolgus monkey [5] = assay: Clearance in cynomolgus monkey at 0.5 mg/kg, iv; format: ADME, organism-based, Macaca fascicularis; set-up: dose 0.5 mg/kg, route intravenous; details: in vivo; in short: as §1
[6] = Volume of distribution at steady state in rat at 0.5 mg/kg, iv; format: ADME, organism-based; set-up: dose 0.5 mg/kg, route intravenous; details: in vivo, read-out: Vdss; in short: as §1
Rattus norvegicus [7] = assay: Clearance in rat at 0.5 mg/kg, iv; format: ADME, organism-based; set-up: dose 0.5 mg/kg, route intravenous; details: in vivo; in short: as §1
Plasma = assay: Drug level in of cynomolgus monkey plasma at 2 mg/kg, po; format: ADME, organism-based, Macaca fascicularis; set-up: dose 2 mg/kg, route oral; details: in vivo
In short: (§2)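 Cynomolgus monkeys received an oral dose of 2 or 10 mg/kg and were sacrificed 2 h postdose. Mesenteric fat was excised and compound levels were determined in adipose (ng/g) and in plasma.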

[8] = molecular target: T2, 11-beta-hydroxysteroid dehydrogenase 1; assay: Inhibition of human recombinant 11beta-HSD1 expressed in HEK293 cells; format: cell-based
Canis familiaris [9] = assay: Clearance in dog at 0.5 mg/kg, iv; format: ADME, organism-based, Canis lupus familiaris; set-up: dose 0.5 mg/kg, route intravenous; details: in vivo; in short: as §1
[10] = molecular target: T2, 11-beta-hydroxysteroid dehydrogenase 1; assay: Inhibition of human recombinant 11beta-HSD1 expressed in HEK293 cells in presence of 3% human serum albumin; format: cell-based
[11] = Drug level in of cynomolgus monkey mesenteric fat at 10 mg/kg, po; format: ADME, organism-based, Macaca fascicularis; set-up: dose 10 mg/kg, route oral; details: in vivo; in short: as §2
[12] = Volume of distribution at steady state in dog at 0.5, iv; format: ADME, organism-based, Canis lupus familiaris; details: in vivo, read-out: Vdss; in short: as §1
[13] = Oral bioavailability in cynomolgus monkey at 2.0; format: ADME, organism-based, Macaca fascicularis; details: in vivo
In short: (§3)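 Oral bioavailability came from a 2.0 mg/kg po dose compared against an iv arm. The iv dose was 0.5 mg/kg in monkey, dog and one rat group, and 0.17 mg/kg in the other rat group.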

[14] = Volume of distribution at steady state in cynomolgus monkey at 0.5, iv; format: ADME, organism-based, Macaca fascicularis; details: in vivo, read-out: Vdss; in short: as §1
[15] = Oral bioavailability in rat at 2.0 mg/kg; format: ADME, organism-based; details: in vivo; in short: as §3
[16] = Drug level in of cynomolgus monkey mesenteric fat at 2 mg/kg, po; format: ADME, organism-based, Macaca fascicularis; set-up: dose 2 mg/kg, route oral; details: in vivo; in short: as §2
[17] = Half life in dog at 0.5, iv; format: ADME, organism-based, Canis lupus familiaris; details: in vivo; in short: as §1
[18] = Half life in rat at 0.5 mg/kg, iv; format: ADME, organism-based; set-up: dose 0.5 mg/kg, route intravenous; details: in vivo; in short: as §1
[19] = Half life in cynomolgus monkey at 0.5, iv; format: ADME, organism-based, Macaca fascicularis; details: in vivo; in short: as §1
Cynomolgus monkey [20] = assay: Ex vivo inhibition of 11beta-HSD1 in orally dosed cynomolgus monkey mesenteric fat assessed as [3H][…] production; details: Macaca fascicularis, oral
Canis familiaris [21] = assay: AUC in dog at 0.5, iv; format: ADME, organism-based, Canis lupus familiaris, Plasma; details: in vivo; in short: as §1
[22] = molecular target: T2, 11-beta-hydroxysteroid dehydrogenase 1; assay: Inhibition of 11beta-HSD1 in human adipocytes; format: cell-based
[23] = Metabolic stability in rat liver microsomes assessed as compound remaining at 1 uM after 30 mins; format: ADME, Microsome; details: read-out: Stability
[24] = Inhibition of cynomolgus monkey recombinant 11beta-HSD1; set-up: species or system Macaca fascicularis
[25] = Oral bioavailability in dog at 2.0; format: ADME, organism-based, Canis lupus familiaris; details: in vivo; in short: as §3
Rattus norvegicus [26] = assay: AUC in rat at 0.5 mg/kg, iv; format: ADME, organism-based, Plasma; set-up: dose 0.5 mg/kg, route intravenous; details: in vivo; in short: as §1
[27] = Clearance in rat; format: ADME, organism-based; details: in vivo
Rattus norvegicus [28] = assay: Clearance in rat at 0.17 mg/kg, iv; format: ADME, organism-based; set-up: dose 0.17 mg/kg, route intravenous; details: in vivo
In short: (§4)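 Rats were given a single iv dose of 0.17 mg/kg, with a parallel 2.0 mg/kg oral arm. Clearance, half-life, Vdss and AUC were derived from the iv data.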

[29] = Half life in rat at 0.17 mg/kg, iv; format: ADME, organism-based; set-up: dose 0.17 mg/kg, route intravenous; details: in vivo; in short: as §4
[30] = Volume of distribution at steady state in rat at 0.17 mg/kg, iv; format: ADME, organism-based; set-up: dose 0.17 mg/kg, route intravenous; details: in vivo, read-out: Vdss; in short: as §4
Rattus norvegicus [31] = assay: AUC in rat at 0.17 mg/kg, iv; format: ADME, organism-based, Plasma; set-up: dose 0.17 mg/kg, route intravenous; details: in vivo; in short: as §4

T2 sequence (P28845 whole entry): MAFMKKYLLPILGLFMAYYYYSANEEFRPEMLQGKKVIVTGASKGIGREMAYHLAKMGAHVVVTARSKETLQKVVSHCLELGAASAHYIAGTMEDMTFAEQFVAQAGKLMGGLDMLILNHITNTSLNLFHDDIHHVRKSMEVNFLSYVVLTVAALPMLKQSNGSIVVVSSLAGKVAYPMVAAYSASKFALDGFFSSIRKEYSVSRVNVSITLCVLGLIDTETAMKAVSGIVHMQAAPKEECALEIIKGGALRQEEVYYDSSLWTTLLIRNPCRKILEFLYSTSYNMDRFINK

| Compound | remaining at 0.5 h, 1 µM [2] [%] | IC50 [3] [nM] | IC50 [4] [nM] | IC50 [8] [nM] | IC50 [10] [nM] | IC50 [22] [nM] | remaining at 0.5 h, 1 µM [23] [%] | other results |
| --- | --- | --- | --- | --- | --- | --- | --- | --- |
| C[C@](O)(c1ccc(C(=O)N(C2CC2)[C@H]2CC[C@H](c3cccnc3)CC2)cc1)C(F)(F)F | > 90 | > 10000 | 1.4 | 5.8 | 124 | 3 | 51 | AUC (Cynomolgus monkey [1]): 1010 ng·h/mL; CL (Cynomolgus monkey [5]): 8.3 mL/min/kg; Vd [6]: 6.7 L/kg; CL (Rattus norvegicus [7]): 17 mL/min/kg; Drug uptake (Plasma): 604 ng/mL; CL (Canis familiaris [9]): 10 mL/min/kg; Drug uptake [11]: 2890 ng/g; Vd [12]: 3.5 L/kg; bioavailability [13]: 64%; Vd [14]: 8.1 L/kg; bioavailability [15]: 72%; Drug uptake [16]: 1211 ng/mL; half-life [17]: 9.3 h; half-life [18]: 4.5 h; half-life [19]: 11.2 h; ED50 (Cynomolgus monkey [20]): 2 mg/kg; AUC (Canis familiaris [21]): 915 ng·h/mL; IC50 [24]: 39 nM; bioavailability [25]: 4%; AUC (Rattus norvegicus [26]): 481 ng·h/mL |
| CCN(C(=O)c1ccc([C@](C)(O)C(F)(F)F)cc1)C1CCCCC1 | 5 |  | 1.3 | 1.3 | 25 |  | < 5 | clearance [27]: 51.7 mL/min/kg |
| C[C@](O)(c1ccc(C(=O)N(C2CCCCC2)C2CC2)cc1)C(F)(F)F | 81 | > 10000 | 0.8 | 2.4 | 38 |  | < 5 |  |
| C[C@](O)(c1ccc(C(=O)N(C2CC2)[C@H]2CC[C@H](c3ccccc3)CC2)cc1)C(F)(F)F | > 90 | > 10000 | 1.3 | 16 | 155 | 9.8 | > 90 |  |
| C[C@](O)(c1ccc(C(=O)N(C2CC2)[C@H]2CC[C@@H](c3ccccc3)CC2)cc1)C(F)(F)F | 9 | > 10000 | 6.1 | 18 | 123 |  | < 5 |  |
| C[C@](O)(c1ccc(C(=O)N(C2CC2)[C@H]2CC[C@H](F)CC2)cc1)C(F)(F)F | 81 | > 10000 | 6.6 |  | 140 | 4.1 | 16 |  |
| C[C@H]1CCCCN1S(=O)(=O)c1ccc(C(C)(O)C(F)(F)F)cc1 (stereo partly drawn) |  |  |  | 2.1 |  |  |  |  |
| C[C@](O)(c1ccc(C(=O)N(C2CC2)[C@H]2CC[C@H](c3ccc(C#N)cc3)CC2)cc1)C(F)(F)F | > 90 | > 10000 | 0.7 | 12 | 161 | 3.4 | > 90 | CL (Rattus norvegicus [28]): 1.83 mL/min/kg; half-life [29]: 15.7 h; Vd [30]: 2.5 L/kg; AUC (Rattus norvegicus [31]): 1590 ng·h/mL; bioavailability [15]: 29% |
| C[C@](O)(c1ccc(C(=O)N(C2CC2)[C@H]2CC[C@H](CCC#N)CC2)cc1)C(F)(F)F | > 90 | > 10000 | 0.7 | 1.3 | 11 | 0.2 | 42 | CL (Rattus norvegicus [28]): 21.3 mL/min/kg; half-life [29]: 0.5 h; Vd [30]: 0.91 L/kg; AUC (Rattus norvegicus [31]): 393 ng·h/mL; bioavailability [15]: 83% |
| C[C@](O)(c1ccc(C(=O)N(CC(F)(F)F)C2CCCCC2)cc1)C(F)(F)F | 17 |  | 2.6 | 24 | 163 |  | < 5 |  |
| CC(O)(c1ccc(C(=O)N(CC2CC2)C2CCCCC2)cc1)C(F)(F)F (racemic) | 23 |  | 9 | 38 | 849 |  | < 5 |  |
